Test results: ChEMBL document CHEMBL4513216, “Probing the Open Global Health Chemical Diversity Library for Multistage-Active Starting Points for Next-Generation Antimalarials” (ACS Infect Dis, 2020)

test: Toxicity liver stage against HepG2, at 10uM; assay type: cell-based; parameters: test concentration 10 uM, cell line HepG2-A16-CD81EGFP; details: human, HepG2-A16-CD81EGFP cells; read-out: INHIBITION
How it was run: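 Uninfected HepG2-A16-CD81EGFP cells, 3 × 10^3 per well, 1536-well, plated on prespotted compound at 10 μM final, parasite-free screening media added to match infected plates; puromycin 10 μM positive, DMSO 0.5% negative; run in parallel with 48 h PbLuc assay at 37 °C, 5% CO2; viability by CellTiter-Glo luminescence, normalized to controls.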

In order of rising cytotoxicity at 10 µM:
1. Cc1n[nH]c(C)c1CCc1n[nH]c(=O)n1Cc1cccs1  -146%
2. CCOC(=O)N1CCC2(CCCN(C3CCOCC3)C2=O)C1 (stereo unspecified)  -133%
3. O=C(O)[C@@H]1CN(C(=O)c2ccc3[nH]nnc3c2)C[C@H]1c1ccccc1  -130%
4. CNC(=O)[C@H]1C[C@H]2OCC[C@H]2N(CCOc2ccc(Cl)cc2)C1  -104%
5. CC(C)Nc1cccc(CC2CCN(C)C2)n1 (stereo unspecified)  -27.6%
6. CS(=O)(=O)c1cccc(C(N)c2ccc(Cl)cc2)c1 (stereo unspecified)  -16.1%
7. O=C(NCC(c1ccc(F)cc1)N1CCOCC1)Nc1cn[nH]c1 (stereo unspecified)  -15%
8. CCn1ccnc1CN1CCCC1Cn1cc(C)cn1 (stereo unspecified)  -14.3%
9. c1ccc(OCCNC2CCCN(Cc3noc(C4CC4)n3)C2)cc1 (stereo unspecified)  -13.6%
10. COCc1cc(NCCc2ccc(F)cc2)n2nccc2n1  -12.6%
11. CC(C)OC(C)c1nnc(SCC(=O)O)n1-c1ccc(F)cc1F (stereo unspecified)  -11.6%
12. Cc1nn(-c2ccccc2)c(C)c1-c1ccnc(N2CCCOCC2)n1  -11.3%
13. CC(C)c1nc2c(n1C)CCN(CC(=O)Nc1cccnc1)C2  -9.52%
14. Cc1nn(C)c(N(C)C)c1CNCc1ccnc(N2CCCCC2)c1  -9.32%
15. CC(=O)Nc1cccc(OCCNC(=O)N(C)Cc2ccco2)c1  -9.29%
16. Cc1ncc(CNC(=O)NC2CCN(C3CCCC3)CC2)s1  -9.01%
17. O=C(NCCOc1ccc(F)c(F)c1)NCc1cccc(CO)c1  -8.86%
18. Cc1ccc(O)c(C(=O)N2CCOCC2c2c(C)nn(C)c2C)c1 (stereo unspecified)  -8.53%
19. CC(=O)c1ccccc1NC(=O)CCN1CCSCC1  -7.88%
20. CCOCC(O)CN1CCN(C(=O)Cc2cccc(C)c2)CC1 (stereo unspecified)  -7.1%
21. Cc1cc(I)c2c(c1)C(=O)C(CN1CCCC1)(CN1CCCC1)CO2  -6.86%
22. COC1CCN(C(=O)Cc2csc(-c3ccccc3)n2)CC1  -6.75%
23. Cc1ccccc1C1(C(=O)NCCN(C(C)C)C(C)C)CCOCC1  -6.51%
24. COC(=O)N1CCC(Oc2ccc(C(=O)NCCN(C)C)cc2Cl)CC1  -6.34%
25. COc1cccc(-c2nc(CNC(C)Cn3cccn3)cs2)c1 (stereo unspecified)  -6.31%
26. COCc1noc(CCNc2ncnc3c2CCNCC3)n1  -5.59%
27. CC(=O)N1CCC(C(=O)NC2CC(C)(C)Oc3cc(C)ccc32)CC1 (stereo unspecified)  -5.41%
28. Cc1c(Cl)c(C(=O)N2CC(c3cccnc3)C2)nn1C  -5.23%
29. CC(C(N)=O)N(C)CCCc1cc(-c2ccc(F)cc2)n(C)n1 (stereo unspecified)  -4.87%
30. COc1ccc(Cl)cc1CC(=O)N1CCN(CC(C)(C)O)CC1  -4.21%
31. O[C@H]1[C@H](n2cc(CN3CCCC3)nn2)c2ccccc2C12CCNCC2  -3.76%
32. Cc1csc(N2CCCN(C(=O)Cn3cncn3)CC2)n1  -3.27%
33. Cc1nnc(SCCNC(=O)CC2CCc3ccccc32)s1 (stereo unspecified)  -3.13%
34. CN1CCCC(c2cncc(C(=O)NCc3ccccc3Cl)n2)C1 (stereo unspecified)  -2.82%
35. CCN(C)c1ncnc2c1CCN(C(=O)c1ccccn1)CC2  -2.23%
36. CC(NC(=O)NCc1ccoc1)c1ccc2c(c1)CC(=O)N2 (stereo unspecified)  -1.82%
37. Cc1ccc2cc(C3(O)CCN(C(=O)[C@@H]4CCCCN4)CC3)ccc2n1  -0.456%
38. CC(C)CCCNC(=O)Nc1ccc(Cl)c(C(N)=O)c1  -0.252%
39. COCC1c2c(cnn2CC2CC2)CCN1Cc1ccc(C)o1 (stereo unspecified)  -0.201%
40. COCc1noc(CNc2nc(C3CCCC3)nc3c2CCNCC3)n1  0.0228%
41. COCCOC(=O)N1C[C@@H]2CC[C@H]1CN(C1Cc3ccccc3C1)C2  1.06%
42. CCOc1cccc(C(=O)N2CCC3(CC2)[C@H](O)C[C@@H]3OC)c1  2.01%
43. c1ccc(Cc2nc(C3CC3)nn2-c2ccc3c(c2)OCCO3)nc1  2.6%
44. CC(C(=O)N1CCCC1)N1CCC(c2nccn2Cc2cscn2)CC1 (stereo unspecified)  2.79%
45. Cc1cc2cccc(C(=O)N3CC[C@](C)(O)[C@H](C)C3)c2o1  4%
46. Cc1ccc(Sc2nccn(C)c2=O)cc1  4.8%
47. O=C(NCC1CCOCC1)[C@@H]1CC[C@@H]2[C@@H](CCN2Cc2ccncc2)O1  4.85%
48. Cc1cccc(-c2noc(CN3CCc4nn(C)c(=O)cc4C3)n2)c1  5.15%
49. O=C(CN1CCOC(CNc2cccnn2)C1)N1CCCCC1 (stereo unspecified)  5.18%
50. Cc1ccc(C)c2c(C)c(C(=O)NCCCn3cnnc3)[nH]c12  6.28%
51. CN(C)CCN1CCCC12CCN(C(=O)c1ccncc1)CC2  6.29%
52. CS(=O)(=O)N1CCC2(CC1)COC(COc1cccnc1)C2 (stereo unspecified)  7.61%
53. CCO[C@H]1CCN(S(=O)(=O)c2cn(C)cn2)[C@H]1Cc1ccccc1  7.95%
54. CN1CCOCC2(CCCN(C(=O)c3cn(C)cn3)C2)C1 (stereo unspecified)  8.47%
55. CCOCC1CN(S(=O)(=O)N(C)C)Cc2cnn(CC3CC3)c21 (stereo unspecified)  12%
56. Cc1nccn1CCC1CCCCN1Cc1ccncc1 (stereo unspecified)  35.2%
